The record followed here is ChEMBL document CHEMBL1149158, “Combination of paclitaxel and nitric oxide as a novel treatment for the reduction of restenosis” (J Med Chem, 2004).

SMILES strings stand for the structures. pIC50: −log10 of the molar value.

Experiment [1] relates to Oryctolagus cuniculus. The experiment can be described thus: In vivo nitric oxide(NO) release was determined by the coated stent compound in rabbit iliac at 0 h; value expressed as mercury displaceable nitric oxide. It counts as functional.
Experiment [2] has as its system Oryctolagus cuniculus. In words: In vivo nitric oxide(NO) release was determined by the coated stent compound in rabbit iliac at 6 hrs; value expressed as mercury displaceable nitric oxide. In kind it is functional. In a few lines: (§1)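 Coated stent deployed in rabbit iliac artery, position confirmed by angiography; 6 h later animal euthanized with 120 mg/kg iv sodium pentobarbital, stent recovered from the artery and nitrosothiol/NO content measured by chemiluminescence; retained content expressed relative to original load.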

Experiment [3] deals with Oryctolagus cuniculus. In words: In vivo nitric oxide(NO) release was determined by the coated stent compound in rabbit iliac at 6 hrs; value expressed as percent remaining nitric oxide. In kind it is functional. The gist of the method: as §1
The species named for experiment [4] is Oryctolagus cuniculus. In words: In vitro antiplatelet aggregatory effect in rabbit platelet rich plasma (PRP). It counts as functional. The gist of the method:
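Rabbit blood collected 10:1 into 3.8% trisodium citrate pH 6.5, spun 180g 15 min at 21 °C to give PRP. PRP preincubated 2 min at 37 °C with compound (500× ethanol stock), then aggregation induced with ADP (5–10 μM) and followed in an aggregometer; percent inhibition calculated relative to maximum aggregation amplitude.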

The species entered for another experiment is Homo sapiens. The experiment can be described thus: (§2) In vitro antiproliferative effect on cultured human coronary artery smooth muscle cells (hCASMC). In kind it is functional. The gist of the method: (§3)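 Human coronary artery smooth muscle cells seeded at 3×10^4 per well in SmGM2 growth medium; compound added from 1000× ethanol stock 3-4 h after seeding, ethanol vehicle controls, n = 4 per point. After 68-72 h cells trypsinized and viable (Trypan Blue negative) cells counted by hemacytometer; mean ± SD.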

The test system of experiment [5] is Coronary artery smooth muscle cell line. Described as §2. In kind it is functional, cell-based. The gist of the method:
as §3

The species entered for experiment [6] is Oryctolagus cuniculus. In words: Compound was evaluated to determine the stenosis in Rabbit Iliac Arteries. It counts as functional.
The species named for experiment [7] is Oryctolagus cuniculus. In words: Compound was evaluated to determine the stenosis in Rabbit Iliac Arteries value expressed as difference from bare stents. In kind it is functional.
The species entered for experiment [8] is Oryctolagus cuniculus. In words: Compound was evaluated to determine the stenosis in Rabbit Iliac Arteries value expressed as difference from polymer coated stents. It counts as functional.
Experiment [9] is described as follows: Stent coated compound was evaluated for mercury displaceable NO before sterilization (Electron-Beam Radiation). In kind it is functional.
A short description of experiment [10]: Stent coated compound was evaluated for mercury displaceable NO after sterilization (Electron-Beam Radiation). It counts as functional.
The species entered for experiment [11] is Oryctolagus cuniculus. The experiment can be described thus: Compound was evaluated to determine the stenosis in Rabbit Iliac Arteries value expressed as net effect of NO over paclitaxel coated stents. In kind it is functional.

As to `CC(=O)O[C@H]1C(=O)[C@@]2(C)C([C@H](OC(=O)c3ccccc3)[C@]3(O)C[C@H](OC(=O)[C@H](O)[C@@H](NC(=O)c4ccccc4)c4ccccc4)C(C)=C1C3(C)C)[C@]1(OC(C)=O)CO[C@@H]1C[C@@H]2OC(=O)CC(C)(C)SN=O` (some centres not stated) [listing 1 of 2 here], the Activity in the experiment on Oryctolagus cuniculus [1] was 369 nmol/stent; with Oryctolagus cuniculus [2], 214 nM stent-1; with Oryctolagus cuniculus [3], 65%. The pIC50 was 5.00 in the experiment listed under Oryctolagus cuniculus [4] and approximately 7.70 in the experiment filed under Homo sapiens.

In turn, `CC(=O)O[C@H]1C(=O)[C@@]2(C)[C@H]([C@H](OC(=O)c3ccccc3)[C@]3(O)C[C@H](OC(=O)[C@H](O)[C@@H](NC(=O)c4ccccc4)c4ccccc4)C(C)=C1C3(C)C)[C@]1(OC(C)=O)CO[C@@H]1C[C@@H]2O` [PACLITAXEL] gave a pIC50 in experiment [5] of approximately 9.00. The compound also registered a Stenosis in the experiment filed under Oryctolagus cuniculus [6] of 22.6%. Besides, the Activity in the experiment filed under Oryctolagus cuniculus [7] was 23%; in the experiment listed under Oryctolagus cuniculus [8], -11%.

On to `CC(=O)O[C@H]1C(=O)[C@@]2(C)C([C@H](OC(=O)c3ccccc3)[C@]3(O)C[C@H](OC(=O)[C@H](O)[C@@H](NC(=O)c4ccccc4)c4ccccc4)C(C)=C1C3(C)C)[C@]1(OC(C)=O)CO[C@@H]1C[C@@H]2OC(=O)CC(C)(C)S` (some centres not stated), for which, in [5], the pIC50 is 7.70.

As to `CC(=O)O[C@H]1C(=O)[C@@]2(C)C([C@H](OC(=O)c3ccccc3)[C@]3(O)C[C@H](OC(=O)[C@H](O)[C@@H](NC(=O)c4ccccc4)c4ccccc4)C(C)=C1C3(C)C)[C@]1(OC(C)=O)CO[C@@H]1C[C@@H]2OC(=O)CC(C)(C)SN=O.CN(C)C(=O)CC1(SN=O)C2CC3CC(C2)CC1C3` (some centres not stated) [listing 1 of 2 here], the Activity in [9] came out at 733 nM stent-1; in experiment [10], 746 nM stent-1.

Consider `CC(=O)O[C@H]1C(=O)[C@@]2(C)C([C@H](OC(=O)c3ccccc3)[C@]3(O)C[C@H](OC(=O)[C@H](O)[C@@H](NC(=O)c4ccccc4)c4ccccc4)C(C)=C1C3(C)C)[C@]1(OC(C)=O)CO[C@@H]1C[C@@H]2OC(=O)CC(C)(C)SN=O` (some centres not stated) [listing 2 of 2 here], for which the Activity stood at 349 nM stent-1 in [9] and 316 nM stent-1 in experiment [10].

On to `CC(=O)O[C@H]1C(=O)[C@@]2(C)C([C@H](OC(=O)c3ccccc3)[C@]3(O)C[C@H](OC(=O)[C@H](O)[C@@H](NC(=O)c4ccccc4)c4ccccc4)C(C)=C1C3(C)C)[C@]1(OC(C)=O)CO[C@@H]1C[C@@H]2OC(=O)CC(C)(C)SN=O.CN(C)C(=O)CC1(SN=O)C2CC3CC(C2)CC1C3` (some centres not stated) [listing 2 of 2 here], for which, in the experiment filed under Oryctolagus cuniculus [6], the Stenosis is listed as 15%. The Activity in the experiment filed under Oryctolagus cuniculus [7] was -18%; in the experiment listed under Oryctolagus cuniculus [8] it was -41%; in the experiment listed under Oryctolagus cuniculus [11] it was -34%; in the experiment on Oryctolagus cuniculus [1], 627 nmol/stent; in the experiment on Oryctolagus cuniculus [2], 209 nM stent-1; in the experiment on Oryctolagus cuniculus [3], 31%.

`CN(C)C(=O)CC1(SN=O)C2CC3CC(C2)CC1C3` (configuration not stated) gave a pIC50 in [5] of 4.82. The Activity with Oryctolagus cuniculus [1] stood at 417 nmol/stent; in the experiment on Oryctolagus cuniculus [2], 18 nM stent-1; in the experiment with Oryctolagus cuniculus [3], 5%; in experiment [9], 436 nM stent-1; in [10], 440 nM stent-1.
